Measured values taken from ChEMBL document CHEMBL1649247, “Fluoroquinolone resistance in Mycobacterium tuberculosis and mutations in gyrA and gyrB” (2009).
In brackets after ≈: the same amount, converted by molar mass. Activity calls are given as the source filed them. The rule behind the calls is not given here.

Legend:
[1] = test system: Mycobacterium tuberculosis; assay: Antimycobacterial activity against multidrug-resistant Mycobacterium tuberculosis 08-0785 harboring gyrA Ala90Val mutant gene by resazurin microtiter assay; format: functional
In short: (§1)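 MIC was read by resazurin microtiter assay against ofloxacin, moxifloxacin and gatifloxacin. Isolates were used as fresh Löwenstein-Jensen subcultures kept at 37°C for no longer than 4 weeks.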

[2] = test system: Mycobacterium tuberculosis; assay: Antimycobacterial activity against multidrug-resistant Mycobacterium tuberculosis 08-0797 harboring gyrA Ala90Val mutant gene by resazurin microtiter assay; format: functional; in short: as §1
[3] = test system: Mycobacterium tuberculosis; assay: Antimycobacterial activity against multidrug-resistant Mycobacterium tuberculosis 01-2614 harboring gyrA Asp94Gly mutant gene by resazurin microtiter assay; format: functional
In short: (§2)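 Isolates taken from fresh Löwenstein-Jensen subcultures grown at 37°C for at most 4 weeks. Drug stocks 1 mg/ml in 0.1 N NaOH, filter sterilized, stored at −20°C less than 2 months. MIC read by resazurin microtiter assay following a previously described protocol.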

[4] = test system: Mycobacterium tuberculosis; assay: Antimycobacterial activity against multidrug-resistant Mycobacterium tuberculosis 08-0821 harboring gyrA Asp94Tyr mutant gene by resazurin microtiter assay; format: functional; in short: as §1
[5] = test system: Mycobacterium tuberculosis; assay: Antimycobacterial activity against multidrug-resistant Mycobacterium tuberculosis 02-2399 harboring gyrA Asp94Tyr mutant gene by resazurin microtiter assay; format: functional; in short: as §2
[6] = test system: Mycobacterium tuberculosis; assay: Antimycobacterial activity against multidrug-resistant Mycobacterium tuberculosis 02-0319 harboring gyrA Asp94Ala mutant gene by resazurin microtiter assay; format: functional; in short: as §2
[7] = test system: Mycobacterium tuberculosis; assay: Antimycobacterial activity against multidrug-resistant Mycobacterium tuberculosis 01-0172 harboring gyrA Asp94Ala mutant gene by resazurin microtiter assay; format: functional; in short: as §2
[8] = test system: Mycobacterium tuberculosis; assay: Antimycobacterial activity against multidrug-resistant Mycobacterium tuberculosis 04-0519 harboring gyrA Ala90Val and Asp94Asn mutant gene by resazurin microtiter assay; format: functional; in short: as §1
[9] = test system: Mycobacterium tuberculosis; assay: Antimycobacterial activity against Mycobacterium tuberculosis 08-0745 harboring gyrA Asp89Asn mutant gene by resazurin microtiter assay; format: functional; in short: as §2
[10] = test system: Mycobacterium tuberculosis; assay: Antimycobacterial activity against multidrug-resistant Mycobacterium tuberculosis 02-1234 harboring gyrA Asn533Thr gyrB mutant gene by resazurin microtiter assay; format: functional; in short: as §2
[11] = test system: Mycobacterium tuberculosis; assay: Antimycobacterial activity against multidrug-resistant Mycobacterium tuberculosis 08-0794 harboring gyrA Thr80Ala mutant gene by resazurin microtiter assay; format: functional; in short: as §1
[12] = test system: Mycobacterium tuberculosis; assay: Antimycobacterial activity against Mycobacterium tuberculosis 08-0815 harboring gyrA Thr80Ala and Ala90Gly mutant gene by resazurin microtiter assay; format: functional; in short: as §2
[13] = test system: Mycobacterium tuberculosis; assay: Antimycobacterial activity against Mycobacterium tuberculosis 08-0769 harboring gyrA putative promoter mutant gene by resazurin microtiter assay; format: functional; in short: as §2
[14] = test system: Mycobacterium tuberculosis; assay: Antimycobacterial activity against Mycobacterium tuberculosis 08-0771 harboring gyrA putative promoter mutant gene by resazurin microtiter assay; format: functional; in short: as §2
[15] = test system: Mycobacterium tuberculosis; assay: Antimycobacterial activity against multidrug-resistant Mycobacterium tuberculosis 08-0777 by resazurin microtiter assay; format: functional; in short: as §1
[16] = test system: Mycobacterium tuberculosis; assay: Antimycobacterial activity against multidrug-resistant Mycobacterium tuberculosis 08-0779 by resazurin microtiter assay; format: functional; in short: as §1
[17] = test system: Mycobacterium tuberculosis; assay: Antimycobacterial activity against multidrug-resistant Mycobacterium tuberculosis 03-0738 harboring gyrA Ala90Val mutant gene assessed as microbial susceptibility by agar proportion method; format: functional, organism-based
In short: (§3)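 Clinical isolates freshly subcultured on Löwenstein-Jensen medium at 37°C for no more than 4 weeks. Susceptibility by standard proportion method on 7H11 agar at breakpoints of 2 mg/liter ofloxacin and 0.5 mg/liter moxifloxacin and gatifloxacin. Drug stocks 1 mg/ml in 0.1 N NaOH, filter sterilized, held at −20°C under 2 months. Isolates scored susceptible or resistant.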

[18] = test system: Mycobacterium tuberculosis; assay: Antimycobacterial activity against multidrug-resistant Mycobacterium tuberculosis 02-2934 harboring gyrA Ala90Val mutant gene assessed as microbial susceptibility by agar proportion method; format: functional, organism-based
In short: (§4)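 Clinical isolates freshly subcultured on Löwenstein-Jensen medium, held at 37°C no longer than 4 weeks. Fluoroquinolone stocks 1 mg/ml in 0.1 N NaOH, filter sterilized, kept at −20°C under 2 months. Standard proportion method on 7H11 agar; breakpoints 2 mg/liter ofloxacin, 0.5 mg/liter moxifloxacin and gatifloxacin; scored susceptible or resistant.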

[19] = test system: Mycobacterium tuberculosis; assay: Antimycobacterial activity against multidrug-resistant Mycobacterium tuberculosis 01-1647 harboring gyrA Ala90Val mutant gene assessed as microbial susceptibility by agar proportion method; format: functional, organism-based; in short: as §4
[20] = test system: Mycobacterium tuberculosis; assay: Antimycobacterial activity against multidrug-resistant Mycobacterium tuberculosis 01-0930 harboring gyrA Ala90Val mutant gene assessed as microbial susceptibility by agar proportion method; format: functional, organism-based; in short: as §4
[21] = test system: Mycobacterium tuberculosis; assay: Antimycobacterial activity against multidrug-resistant Mycobacterium tuberculosis 08-0757 harboring gyrA Ala90Val mutant gene assessed as microbial susceptibility by agar proportion method; format: functional, organism-based; in short: as §3
[22] = test system: Mycobacterium tuberculosis; assay: Antimycobacterial activity against multidrug-resistant Mycobacterium tuberculosis 08-0785 harboring gyrA Ala90Val mutant gene assessed as microbial susceptibility by agar proportion method; format: functional, organism-based; in short: as §3
[23] = test system: Mycobacterium tuberculosis; assay: Antimycobacterial activity against multidrug-resistant Mycobacterium tuberculosis 08-0790 harboring gyrA Ala90Val mutant gene assessed as microbial susceptibility by agar proportion method; format: functional, organism-based; in short: as §3
[24] = test system: Mycobacterium tuberculosis; assay: Antimycobacterial activity against multidrug-resistant Mycobacterium tuberculosis 08-0797 harboring gyrA Ala90Val mutant gene assessed as microbial susceptibility by agar proportion method; format: functional, organism-based; in short: as §3
[25] = test system: Mycobacterium tuberculosis; assay: Antimycobacterial activity against multidrug-resistant Mycobacterium tuberculosis 99-1914 harboring gyrA Asp94Gly mutant gene assessed as microbial susceptibility by agar proportion method; format: functional, organism-based; in short: as §3
[26] = test system: Mycobacterium tuberculosis; assay: Antimycobacterial activity against multidrug-resistant Mycobacterium tuberculosis 01-2230 harboring gyrA Asp94Gly mutant gene assessed as microbial susceptibility by agar proportion method; format: functional, organism-based; in short: as §4
[27] = test system: Mycobacterium tuberculosis; assay: Antimycobacterial activity against multidrug-resistant Mycobacterium tuberculosis 08-0810 harboring gyrA Asp94Tyr mutant gene assessed as microbial susceptibility by agar proportion method; format: functional, organism-based; in short: as §3
[28] = test system: Mycobacterium tuberculosis; assay: Antimycobacterial activity against multidrug-resistant Mycobacterium tuberculosis 08-0821 harboring gyrA Asp94Tyr mutant gene assessed as microbial susceptibility by agar proportion method; format: functional, organism-based; in short: as §3
[29] = test system: Mycobacterium tuberculosis; assay: Antimycobacterial activity against Mycobacterium tuberculosis 04-0649 harboring gyrA Asp94Asn mutant gene assessed as microbial susceptibility by agar proportion method; format: functional, organism-based; in short: as §4
[30] = test system: Mycobacterium tuberculosis; assay: Antimycobacterial activity against multidrug-resistant Mycobacterium tuberculosis 02-2399 harboring gyrA Asp94Tyr mutant gene assessed as microbial susceptibility by agar proportion method; format: functional, organism-based; in short: as §4
[31] = test system: Mycobacterium tuberculosis; assay: Antimycobacterial activity against multidrug-resistant Mycobacterium tuberculosis 04-0519 harboring gyrA Ala90Val and Asp94Asn mutant gene assessed as microbial susceptibility by agar proportion method; format: functional, organism-based; in short: as §3
[32] = test system: Mycobacterium tuberculosis; assay: Antimycobacterial activity against multidrug-resistant Mycobacterium tuberculosis 02-1234 harboring gyrA Asn533Thr gyrB mutant gene assessed as microbial susceptibility by agar proportion method; format: functional, organism-based; in short: as §4
[33] = test system: Mycobacterium tuberculosis; assay: Antimycobacterial activity against multidrug-resistant Mycobacterium tuberculosis 08-0794 harboring gyrA Thr80Ala mutant gene assessed as microbial susceptibility by agar proportion method; format: functional, organism-based; in short: as §3
[34] = test system: Mycobacterium tuberculosis; assay: Antimycobacterial activity against Mycobacterium tuberculosis 08-0815 harboring gyrA Thr80Ala and Ala90Gly mutant gene assessed as microbial susceptibility by agar proportion method; format: functional, organism-based; in short: as §4
[35] = test system: Mycobacterium tuberculosis; assay: Antimycobacterial activity against Mycobacterium tuberculosis 08-0769 harboring gyrA putative promoter mutant gene assessed as microbial susceptibility by agar proportion method; format: functional, organism-based; in short: as §4
[36] = test system: Mycobacterium tuberculosis; assay: Antimycobacterial activity against Mycobacterium tuberculosis 00-0715 harboring gyrA Ala90Val mutant gene by resazurin microtiter assay; format: functional; in short: as §2
[37] = test system: Mycobacterium tuberculosis; assay: Antimycobacterial activity against multidrug-resistant Mycobacterium tuberculosis 01-1647 harboring gyrA Ala90Val mutant gene by resazurin microtiter assay; format: functional; in short: as §2

**Q.** How did the MIC [1] turn out when `COc1c(N2CCNC(C)C2)c(F)cc2c(=O)c(C(=O)O)cn(C3CC3)c12` (configuration not stated) [GATIFLOXACIN] was run?
**A.** The MIC was 1 µg/mL (≈ 2.66 µM).

**Q.** And the MIC [2]?
**A.** The MIC was 0.5 µg/mL (≈ 1.33 µM).

**Q.** And the MIC [3]?
**A.** Its MIC is 1 µg/mL (≈ 2.66 µM).

**Q.** What about the MIC [4] of the same compound?
**A.** The MIC was 1 µg/mL (≈ 2.66 µM).

**Q.** And the MIC [5]?
**A.** The MIC was 0.25 µg/mL (≈ 0.666 µM).

**Q.** What about the MIC [6] of the same compound?
**A.** Its MIC is 0.25 µg/mL (≈ 0.666 µM).

**Q.** And the MIC [7]?
**A.** Its MIC is 0.25 µg/mL (≈ 0.666 µM).

**Q.** And the MIC [8]?
**A.** The MIC was greater than 4 µg/mL.

**Q.** And the MIC [9]?
**A.** Its MIC is 1 µg/mL (≈ 2.66 µM).

**Q.** What about the MIC [10] of the same compound?
**A.** The MIC was 0.5 µg/mL (≈ 1.33 µM).

**Q.** And the MIC [11]?
**A.** Its MIC is “<=0.062 mg/L”.

**Q.** And the MIC [12]?
**A.** The MIC was “<=0.062 mg/L”.

**Q.** What about the MIC [13] of the same compound?
**A.** Its MIC is 0.125 µg/mL (≈ 0.333 µM).

**Q.** And the MIC [14]?
**A.** Its MIC is 0.125 µg/mL (≈ 0.333 µM).

**Q.** What about the MIC [15] of the same compound?
**A.** The MIC was no more than 0.062 µg/mL.

**Q.** And the MIC [16]?
**A.** Its MIC is no more than 0.062 µg/mL.

**Q.** And the Activity [17]?
**A.** Its Activity is “inactive”.

**Q.** And the Activity [18]?
**A.** Its Activity is “inactive”.

**Q.** And the Activity [19]?
**A.** The Activity was “inactive”.

**Q.** What about the Activity [20] of the same compound?
**A.** The Activity was “inactive”.

**Q.** What about the Activity [21] of the same compound?
**A.** The Activity was “inactive”.

**Q.** And the Activity [22]?
**A.** Its Activity is “inactive”.

**Q.** And the Activity [23]?
**A.** Its Activity is “inactive”.

**Q.** And the Activity [24]?
**A.** The Activity was “inactive”.

**Q.** And the Activity [25]?
**A.** The Activity was “inactive”.

**Q.** And the Activity [26]?
**A.** The Activity was “inactive”.

**Q.** What about the Activity [27] of the same compound?
**A.** Its Activity is “inactive”.

**Q.** What about the Activity [28] of the same compound?
**A.** The Activity was “inactive”.

**Q.** What about the Activity [29] of the same compound?
**A.** The Activity was “inactive”.

**Q.** And the Activity [30]?
**A.** Its Activity is “inactive”.

**Q.** What about the Activity [31] of the same compound?
**A.** Its Activity is “inactive”.

**Q.** And the Activity [32]?
**A.** The Activity was “inactive”.

**Q.** What about the Activity [33] of the same compound?
**A.** Its Activity is “Active”.

**Q.** And the Activity [34]?
**A.** The Activity was “Active”.

**Q.** And the Activity [35]?
**A.** Its Activity is “Active”.

**Q.** What about the MIC [36] of the same compound?
**A.** The MIC was 0.5 µg/mL (≈ 1.33 µM).

**Q.** And the MIC [37]?
**A.** The MIC was 0.5 µg/mL (≈ 1.33 µM).
